In article PMC3048909 (Journal of medicinal chemistry, 2011):
Where two headings read alike, the source gives them in different places.

What was measured:
[1] = system: nicotine-induced locomotor depression; assay: Blockade of nicotine-induced locomotor depression; format: in vivo, mice; settings: for AD50 Locomotion: mice, antagonism of acute nicotine, parentheses: confidence limits; for ED50: Mus musculus, read-out: AD50 Locomotion
Procedure, shortened: (§1)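 Male ICR mice (20–25 g) were given the test compound to block the acute effects of nicotine. Dose-response curves used at least four doses of test compound, with at least eight mice per dose group. Results are AD50 (mg/kg) with confidence limits, or % effect at the highest dose tested.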

[2] = target: T1, human DAT (Homo sapiens, UniProt Q01959); assay: [3H]DA uptake inhibition, HEK-293 cells expressing human DAT; format: cell-based; settings: for Increase in potency for inhibition of DA uptake: relative to (S,S)-5a
[3] = target: α4β2-nAChR (Homo sapiens, UniProt P17787+P43681); assay: 86Rb+ efflux assay of nAChR function; format: cell-based
[4] = target: α1*-nAChR (muscle-type α1β1γδ-nAChR) (Homo sapiens, UniProt P02708+P07510+P11230+Q07001); assay: 86Rb+ efflux assay of nAChR function; format: cell-based
[5] = target: human NET (Homo sapiens, UniProt P23975); assay: [3H]NE uptake inhibition, HEK-293 cells expressing human NET; format: cell-based
[6] = system: nicotine-induced antinociception (tail-flick); assay: Blockade of nicotine-induced antinociception, tail-flick test; format: in vivo, mice; settings: for ED50: Mus musculus, read-out: AD50 Tail-flick; for More potent in the tail-flick test: relative to (S,S)-4a; for AD50 Tail-flick: mice, antagonism of acute nicotine, parentheses: confidence limits
Procedure, shortened: as §1

[7] = target: α4β4-nAChR (Homo sapiens, UniProt P30926+P43681); assay: 86Rb+ efflux assay of nAChR function; format: cell-based
[8] = system: nicotine-induced antinociception (hot-plate); assay: Blockade of nicotine-induced antinociception, hot-plate test; format: in vivo, mice; settings: for ED50: Mus musculus, read-out: AD50 Hot-plate
Procedure, shortened: as §1

[9] = target: α3β4*-nAChR (Homo sapiens, UniProt P30926+P32297); assay: 86Rb+ efflux assay of nAChR function; format: cell-based
[10] = system: nicotine-induced hypothermia; assay: Blockade of nicotine-induced hypothermia; format: in vivo, mice; settings: for ED50: Mus musculus, read-out: AD50 Hypothermia
Procedure, shortened: as §1

[11] = system: nicotine-induced antinociception (hot-plate); settings: mice, antagonism of acute nicotine; parentheses: confidence limits; cited from earlier work
[12] = system: nicotine-induced CPP; settings: mice, blockade of nicotine-induced CPP; cited from earlier work
[13] = system: nicotine-induced locomotor depression; settings: mice, antagonism of acute nicotine; parentheses: confidence limits; cited from earlier work
[14] = system: nicotine-induced hypothermia; settings: mice, antagonism of acute nicotine; parentheses: confidence limits; cited from earlier work
[15] = system: nicotine-induced antinociception (tail-flick); settings: mice, antagonism of acute nicotine; parentheses: confidence limits; cited from earlier work
[16] = target: T1, human DAT; settings: HEK-293 cells, mean ± standard error; cited from earlier work
[17] = system: nicotine-induced CPP; assay: Blockade of nicotine-induced conditioned place preference; format: in vivo, mice; settings: for AD50 CPP: mice, blockade of nicotine-induced CPP
[18] = target: human SERT (Homo sapiens, UniProt P31645); assay: [3H]5HT uptake inhibition, HEK-293 cells expressing human SERT; format: cell-based; settings: relative to (S,S)-5a
[19] = mice, antagonism of acute nicotine, parentheses: confidence limits

human NET, sequence (P23975 whole entry): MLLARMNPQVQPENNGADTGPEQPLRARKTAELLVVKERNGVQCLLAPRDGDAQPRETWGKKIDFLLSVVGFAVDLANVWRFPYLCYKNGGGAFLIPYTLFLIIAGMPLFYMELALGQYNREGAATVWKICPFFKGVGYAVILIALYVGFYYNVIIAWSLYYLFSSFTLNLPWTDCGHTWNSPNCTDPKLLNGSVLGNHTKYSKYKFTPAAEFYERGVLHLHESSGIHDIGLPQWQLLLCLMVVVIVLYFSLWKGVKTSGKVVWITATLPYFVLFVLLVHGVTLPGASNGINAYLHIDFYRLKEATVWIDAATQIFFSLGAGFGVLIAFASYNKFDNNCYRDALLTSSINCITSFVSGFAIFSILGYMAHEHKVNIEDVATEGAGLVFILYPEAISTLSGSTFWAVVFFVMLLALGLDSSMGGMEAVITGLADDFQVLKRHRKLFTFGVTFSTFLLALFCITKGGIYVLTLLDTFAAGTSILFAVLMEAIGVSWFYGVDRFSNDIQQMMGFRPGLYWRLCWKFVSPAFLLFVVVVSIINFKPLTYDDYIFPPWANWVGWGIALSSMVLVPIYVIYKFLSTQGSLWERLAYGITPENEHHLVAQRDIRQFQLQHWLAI
α4β4-nAChR, sequence (P43681 29-627 limits assumed): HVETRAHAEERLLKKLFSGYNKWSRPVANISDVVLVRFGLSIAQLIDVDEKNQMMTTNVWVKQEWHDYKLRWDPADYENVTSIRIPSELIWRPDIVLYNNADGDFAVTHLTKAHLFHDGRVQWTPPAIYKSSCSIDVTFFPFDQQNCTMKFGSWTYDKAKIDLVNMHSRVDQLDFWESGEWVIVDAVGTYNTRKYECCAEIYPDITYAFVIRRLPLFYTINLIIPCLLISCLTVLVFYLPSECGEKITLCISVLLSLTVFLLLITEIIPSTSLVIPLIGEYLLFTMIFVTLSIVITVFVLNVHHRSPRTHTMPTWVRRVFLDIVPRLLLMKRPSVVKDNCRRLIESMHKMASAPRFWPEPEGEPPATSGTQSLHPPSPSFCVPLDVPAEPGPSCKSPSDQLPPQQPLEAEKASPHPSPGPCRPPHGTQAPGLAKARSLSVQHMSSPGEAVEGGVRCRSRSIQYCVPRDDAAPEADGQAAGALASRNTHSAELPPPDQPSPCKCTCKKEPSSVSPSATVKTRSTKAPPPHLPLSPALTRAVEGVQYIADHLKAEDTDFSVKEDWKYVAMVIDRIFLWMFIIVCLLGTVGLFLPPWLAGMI
α4β4-nAChR, sequence (P30926 22-498): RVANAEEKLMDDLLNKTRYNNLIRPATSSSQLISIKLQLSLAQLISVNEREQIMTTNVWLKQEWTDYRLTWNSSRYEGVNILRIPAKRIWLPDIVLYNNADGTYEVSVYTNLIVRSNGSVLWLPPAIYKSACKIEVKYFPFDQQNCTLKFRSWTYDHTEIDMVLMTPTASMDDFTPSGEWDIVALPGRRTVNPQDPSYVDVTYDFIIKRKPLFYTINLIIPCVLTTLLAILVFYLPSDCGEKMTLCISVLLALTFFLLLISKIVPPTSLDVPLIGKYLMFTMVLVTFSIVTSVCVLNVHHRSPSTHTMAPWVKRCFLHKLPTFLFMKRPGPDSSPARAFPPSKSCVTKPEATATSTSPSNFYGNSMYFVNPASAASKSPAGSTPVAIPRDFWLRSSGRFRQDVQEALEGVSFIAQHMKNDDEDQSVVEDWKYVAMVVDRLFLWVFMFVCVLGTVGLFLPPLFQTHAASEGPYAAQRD
α4β2-nAChR, sequence (P43681 29-627 limits assumed): as the sequence (P43681 29-627 limits assumed) above
α4β2-nAChR, sequence (P17787 26-502): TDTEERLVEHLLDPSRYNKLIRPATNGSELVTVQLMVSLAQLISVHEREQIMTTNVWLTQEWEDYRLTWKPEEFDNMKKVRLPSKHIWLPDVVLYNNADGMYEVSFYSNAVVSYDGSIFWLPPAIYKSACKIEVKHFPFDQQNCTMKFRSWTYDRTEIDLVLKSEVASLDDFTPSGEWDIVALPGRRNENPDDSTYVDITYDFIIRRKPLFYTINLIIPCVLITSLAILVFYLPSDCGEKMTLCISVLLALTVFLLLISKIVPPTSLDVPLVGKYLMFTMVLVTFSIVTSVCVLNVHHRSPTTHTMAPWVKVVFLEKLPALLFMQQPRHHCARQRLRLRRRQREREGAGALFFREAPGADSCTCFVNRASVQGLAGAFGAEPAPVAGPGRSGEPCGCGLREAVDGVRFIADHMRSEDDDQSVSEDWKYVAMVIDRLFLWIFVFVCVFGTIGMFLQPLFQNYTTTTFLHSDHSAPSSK
α1*-nAChR (muscle-type α1β1γδ-nAChR), sequence (P02708 21-457): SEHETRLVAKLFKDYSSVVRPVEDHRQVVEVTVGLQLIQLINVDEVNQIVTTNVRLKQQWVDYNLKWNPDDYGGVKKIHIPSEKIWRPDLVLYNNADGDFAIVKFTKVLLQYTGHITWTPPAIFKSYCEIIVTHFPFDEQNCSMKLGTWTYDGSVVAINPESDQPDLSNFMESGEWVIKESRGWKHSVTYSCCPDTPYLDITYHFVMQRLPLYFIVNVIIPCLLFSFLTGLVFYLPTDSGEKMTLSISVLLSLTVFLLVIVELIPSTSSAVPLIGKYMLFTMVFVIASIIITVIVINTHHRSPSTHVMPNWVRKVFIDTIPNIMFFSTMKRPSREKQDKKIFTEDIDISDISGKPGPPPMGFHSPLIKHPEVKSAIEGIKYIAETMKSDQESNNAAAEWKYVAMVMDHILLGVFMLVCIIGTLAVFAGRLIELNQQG
α1*-nAChR (muscle-type α1β1γδ-nAChR), sequence (P11230 24-501): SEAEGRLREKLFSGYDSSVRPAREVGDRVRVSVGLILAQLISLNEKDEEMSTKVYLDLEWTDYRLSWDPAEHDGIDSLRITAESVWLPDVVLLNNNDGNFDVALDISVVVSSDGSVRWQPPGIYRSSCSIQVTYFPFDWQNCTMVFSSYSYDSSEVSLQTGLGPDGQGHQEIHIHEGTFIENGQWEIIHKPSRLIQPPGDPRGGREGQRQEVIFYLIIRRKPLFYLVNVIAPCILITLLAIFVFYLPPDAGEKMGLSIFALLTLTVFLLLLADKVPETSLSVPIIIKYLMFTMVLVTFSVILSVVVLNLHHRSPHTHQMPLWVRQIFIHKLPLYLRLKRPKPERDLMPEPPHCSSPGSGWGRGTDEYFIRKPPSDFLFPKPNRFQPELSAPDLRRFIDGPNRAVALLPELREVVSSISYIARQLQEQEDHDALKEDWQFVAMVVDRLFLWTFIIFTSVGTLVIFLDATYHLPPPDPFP
α1*-nAChR (muscle-type α1β1γδ-nAChR), sequence (P07510 23-517): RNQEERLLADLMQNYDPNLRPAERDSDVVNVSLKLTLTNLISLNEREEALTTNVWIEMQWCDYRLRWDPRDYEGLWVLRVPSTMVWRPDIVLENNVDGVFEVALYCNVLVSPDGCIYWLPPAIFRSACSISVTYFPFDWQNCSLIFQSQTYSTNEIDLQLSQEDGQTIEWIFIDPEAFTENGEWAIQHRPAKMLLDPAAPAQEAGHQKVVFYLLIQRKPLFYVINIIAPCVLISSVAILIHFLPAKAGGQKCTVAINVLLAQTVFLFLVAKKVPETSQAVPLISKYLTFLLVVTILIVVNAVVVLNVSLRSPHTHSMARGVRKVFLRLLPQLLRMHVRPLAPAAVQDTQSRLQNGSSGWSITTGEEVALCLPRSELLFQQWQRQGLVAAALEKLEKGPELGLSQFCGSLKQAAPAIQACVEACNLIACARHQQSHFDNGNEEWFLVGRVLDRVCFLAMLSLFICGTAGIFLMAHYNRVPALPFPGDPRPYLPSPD
α1*-nAChR (muscle-type α1β1γδ-nAChR), sequence (Q07001 22-517): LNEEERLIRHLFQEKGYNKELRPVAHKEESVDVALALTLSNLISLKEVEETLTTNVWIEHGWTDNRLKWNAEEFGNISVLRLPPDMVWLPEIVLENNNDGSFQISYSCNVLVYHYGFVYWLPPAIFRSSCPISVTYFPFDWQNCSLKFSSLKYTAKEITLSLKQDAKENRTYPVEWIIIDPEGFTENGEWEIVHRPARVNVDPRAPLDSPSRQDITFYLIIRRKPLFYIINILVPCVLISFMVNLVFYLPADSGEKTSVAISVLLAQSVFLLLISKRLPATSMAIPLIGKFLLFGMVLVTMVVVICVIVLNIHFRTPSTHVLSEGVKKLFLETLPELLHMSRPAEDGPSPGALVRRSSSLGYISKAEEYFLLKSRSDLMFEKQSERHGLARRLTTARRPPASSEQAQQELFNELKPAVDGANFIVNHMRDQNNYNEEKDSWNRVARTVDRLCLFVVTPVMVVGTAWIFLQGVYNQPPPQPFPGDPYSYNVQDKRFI
T1 sequence (Q01959 whole entry): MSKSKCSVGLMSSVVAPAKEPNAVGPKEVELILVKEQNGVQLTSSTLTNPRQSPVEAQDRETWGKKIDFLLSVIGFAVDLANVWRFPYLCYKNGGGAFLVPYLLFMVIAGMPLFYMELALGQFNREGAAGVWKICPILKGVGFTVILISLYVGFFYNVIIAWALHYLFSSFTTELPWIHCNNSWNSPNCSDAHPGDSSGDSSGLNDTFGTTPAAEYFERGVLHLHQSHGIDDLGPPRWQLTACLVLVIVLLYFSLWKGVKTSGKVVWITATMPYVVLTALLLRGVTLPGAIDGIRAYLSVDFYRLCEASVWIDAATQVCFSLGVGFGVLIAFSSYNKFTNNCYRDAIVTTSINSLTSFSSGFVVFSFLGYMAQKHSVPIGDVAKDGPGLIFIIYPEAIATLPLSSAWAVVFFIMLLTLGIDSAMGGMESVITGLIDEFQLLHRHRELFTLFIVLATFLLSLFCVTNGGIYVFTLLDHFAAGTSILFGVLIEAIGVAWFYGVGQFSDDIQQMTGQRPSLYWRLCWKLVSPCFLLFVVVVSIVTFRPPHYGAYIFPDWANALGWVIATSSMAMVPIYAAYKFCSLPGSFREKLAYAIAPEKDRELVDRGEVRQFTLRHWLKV

SMILES | IC50 [2] [µM] | IC50 [3] [µM] | IC50 [4] [µM] | IC50 [5] [µM] | ED50 [6] [mg/kg] | IC50 [7] [µM] | ED50 [8] [mg/kg] | IC50 [9] [µM] | ED50 [10] [mg/kg] | ED50 [1] [mg/kg] | other results
C[C@@H]1NC(C)(C)CO[C@H]1c1cccc(Br)c1 [(S,S)-5c, (S,S)-2-(3'-Bromophenyl)-3,5,5-trimethylmorpholine] | 0.044 ± 0.003 | 12 | 7.3 | 0.15 ± 0.02 | 0.006 | 11 | > 20 | 1.4 | > 20 |  | AD50 Locomotion [1]: 2.1 (0.9–4.8) mg/kg; Increase in potency for inhibition of DA uptake [2]: 5 fold; More potent in the tail-flick test [6]: ~ 33 times; More potent at α3β4*-nAChR ([9]; relative to (S,S)-5a): ~ 2 fold
CC[C@@H]1NC(C)(C)CO[C@H]1c1cccc(Cl)c1 [(S,S)-5g, (S,S)-2-(3'-Chlorophenyl)-3-ethyl-5,5-dimethylmorpholine] | 0.023 ± 0.005 | 14 | 13 | 0.019 ± 0.003 | 0.018 | 15 | 9.6 | 5.6 | 2.5 | 2.7 | AD50 Tail-flick [6]: 0.018 (0.009–0.03) mg/kg
C[C@@H]1NC(C)(C)CO[C@H]1c1cccc(Cl)c1 [(S,S)-5a, (S,S)-2-(3'-Chlorophenyl)-3,5,5-trimethylmorpholine] |  |  |  |  | 0.036 |  | > 20 |  | > 20 | > 20 | AD50 Tail-flick [6]: 0.036 (0.012–0.1) mg/kg; More potent in the tail-flick test [6]: 5.5 times; AD50 Hot-plate [8, 19]: inactive; AD50 Hypothermia [10, 19]: inactive
C[C@H]1NC(C)(C)CO[C@@H]1c1cccc(Cl)c1 [(R,R)-5a, (R,R)-2-(3'-Chlorophenyl)-3,5,5-trimethylmorpholine] |  |  | 9.4 |  | 1.26 |  | 3.9 |  | > 20 | > 20 | 
CC(NC(C)(C)C)C(=O)c1cccc(Cl)c1 (stereo not drawn) [compound 2, bupropion] |  |  |  |  |  |  |  |  |  |  | AD50 Hot-plate [11]: 15 (6–19) mg/kg; AD50 CPP [12]: 0.35 mg/kg; AD50 Locomotion [13]: 4.9 (0.9–46) mg/kg; AD50 Hypothermia [14]: 9.2 (4–23) mg/kg
C[C@H]1NC(C)(C)CO[C@]1(O)c1cccc(Cl)c1 [(R,R)-4a, (R,R)-2-(3'-chlorophenyl)-3,5,5-trimethylmorpholine-2-ol] |  |  |  |  |  |  |  |  |  |  | AD50 Hot-plate [11]: 10.3 (5.7–17.1) mg/kg; AD50 Tail-flick [15]: 2.5 (1.2–3.6) mg/kg; Monoamine Uptake Inhibition IC50 [3H]DA [16]: inactive; AD50 Locomotion [13]: IA (IA = AD50 > 20 mg/kg); AD50 Hypothermia [14]: IA (IA = AD50 > 20 mg/kg)
C[C@H]1[C@H](c2cccc(Cl)c2)OCC(C)(C)N1C [(S,S)-5d, (S,S)-2-(3'-Chlorophenyl)-3,4,5,5-tetramethylmorpholine] | 0.23 ± 0.06 | 16 | 21 | 0.17 ± 0.02 | 0.13 | 23 | > 20 | 2.8 | > 20 | 3.8 | 
C[C@@H]1NC(C)(C)CO[C@@]1(O)c1cccc(Cl)c1 [(S,S)-4a, (S,S)-2-(3'-chlorophenyl)-3,5,5-trimethylmorpholine-2-ol] |  |  |  |  |  |  |  |  |  |  | AD50 Hot-plate [11]: 1.0 (0.2–2.2) mg/kg; AD50 Tail-flick [15]: 0.2 (0.06–0.7) mg/kg; AD50 CPP [12]: 0.1 mg/kg; Potency as functional antagonist of α4β2-nAChR, higher than ([3]; relative to (R,R)-4a): ~ 10 fold; AD50 Locomotion [13]: 0.9 (0.2–5.7) mg/kg
CCC[C@@H]1NC(C)(C)CO[C@H]1c1cccc(Cl)c1 [(S,S)-5h, (S,S)-2-(3'-Chlorophenyl)-5,5-dimethyl-3-propylmorpholine] | 0.006 ± 0.001 | 9.5 | 5 | 0.009 ± 0.002 | 0.017 | 8 | > 20 | 3.1 | > 20 | 0.49 | AD50 Locomotion [1]: 0.49(0.3–6.6) mg/kg; AD50 Tail-flick [6]: 0.017 (0.002–0.15) mg/kg
CCN1[C@@H](C)[C@H](c2cccc(Cl)c2)OCC1(C)C [(S,S)-5e, (S,S)-2-(3'-Chlorophenyl)-4-ethyl-3,5,5-trimethylmorpholine] | 0.044 ± 0.009 | 7.2 | 14 | 0.024 ± 0.008 | 0.029 | 6.4 | > 20 | 0.79 | > 20 | > 20 | AD50 CPP [17]: 0.025 mg/kg; More potent in blocking nicotine-induced CPP ([17]; relative to (S,S)-4a): 4 fold
CCCN1[C@@H](C)[C@H](c2cccc(Cl)c2)OCC1(C)C [(S,S)-5f, (S,S)-2-(3'-Chlorophenyl)-3,5,5-trimethyl-4-propylmorpholine] | 0.061 ± 0.02 | 12 | 5.5 | 0.013 ± 0.0036 | 0.056 | 5.8 | > 20 | 0.98 | > 20 | > 20 | AD50 CPP [17]: 0.03 mg/kg
C[C@@H]1NC(C)(C)CO[C@H]1c1cccc(F)c1 [(S,S)-5b, (S,S)-2-(3’-Fluorophenyl)-3,5,5-trimethylmorpholine] | 0.061 ± 0.02 | 23 | 34 | 0.032 ± 0.003 | 0.02 | 55 | > 20 | 5.6 | > 20 | 4.7 | More potent as DA uptake inhibitor ([2]; compared to (S,S)-4a): 10 fold; Increase in potency for inhibition of DA uptake [2]: 3.7 fold; More potent as NE uptake inhibitor ([5]; compared to (S,S)-4a): 5.6 fold; Increase in potency for inhibition of NE uptake ([5]; relative to (S,S)-5a): 3.2 fold; Decrease in potency for inhibition of 5HT uptake [18]: 12 fold
